The test system of the data set is MS2 coat protein. As to the kind of experiment: apparent Kd, MS2 coat protein; higher = weaker binding; RNA-MaP array; FMN 200 µM where present. In short, it runs like this: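 The apparent Kd is reported as the median of filtered per-cluster binding-curve fits. To get these curves, designs transcribed by stalled E. coli RNA polymerase on Illumina sequencing-chip clusters were titrated with SNAP-549-labelled MS2 coat protein from 0.7 or 1.5 nM, doubling to 3 µM. Titrations were run without and then with constant ligand in 100 mM Tris-HCl pH 7.5, 80 mM KCl, 4 mM MgCl2, BSA, DTT, yeast tRNA and Tween-20, and green signal was normalised to red-channel RNA signal and control-cluster median Fmax.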

Where [1] appears, read: designed as: ON switch for flavin mononucleotide, no ligand.
Setting [2] is: ligand present: flavin mononucleotide, designed as: ON switch for flavin mononucleotide.
Setting [3] is: designed as: OFF switch for flavin mononucleotide, no ligand.
Setting [4] is: ligand present: flavin mononucleotide, designed as: OFF switch for flavin mononucleotide.

As usually defined, the apparent Kd is a dissociation constant that holds for the conditions of the assay. For the sequence “AAUCGCGGUCGAAAGCGGUUGCAUGAGGAUAUCCUGAGACAUGAGGAUCACCCAUGUAGACUGCAGGAGAAGGCAUGGAAAGAA”, the “apparent Kd” value turned out to be 244 nM under setting [1] and 21.1 nM under setting [2].
Turning to “AAUAUGGGAGGAUAUGCAUAGAUAAAGAAACAUGUUCAACCACAUGAGGAUCACCCAUGUAGAAGGCCCAUAUA”, the “apparent Kd” value is, setting by setting: under setting [3], 34.6 nM; under setting [4], 129 nM.
In the case of “UUGGACGUCGUGGGAUAUGUAGGAUAUUCCUACAUGAGGAUCACCCAUGUUGACAUGGAAGAAGGACAGAAGGACGAUGUCCAU”, the “apparent Kd” value under setting [1] was found to be 152 nM and the “apparent Kd” value under setting [2] was found to be 5.55 nM.
On to “GUAUUUUUACAGAAGGUGUAUUACAUGAGGAUCACCCAUGUAUUAUGGAAUAAAGUUGUUAUUUACAAGGAUAUGUACUAUUUU”, for which the “apparent Kd” value was 19.3 nM under setting [1] and 14.8 nM under setting [2].
Regarding “UUAUGAGAGCAGGAUAUCUUAUAUGUGUAUUAAAGAGAAGGGCUCACAUGAGGAUCACCCAUGUGGUCCUAGAU”, the “apparent Kd” value is, setting by setting: under setting [3], 44.2 nM; under setting [4], 309 nM.
As for “UUUAUAAAUUAGAAGGCGAGAUGAAUUACAAUAGACAUGAGGAUCACCCAUGUGUACCCAUGUUUUGAGGAUAUAGUCAUAUAU”, the “apparent Kd” value by setting is: under setting [1], 743 nM; under setting [2], 585 nM.
Take “AAUGUUUGAUUCCACCUAUACAUGAGGAUCACCCAUGUUAUCGAGGAUAUGCAUUAGAGUGUUUAGCAGAAGGCGAUGUAAUUG”: the “apparent Kd” value reads like this: under setting [3], 8.34 nM; under setting [4], 23 nM.
Regarding “GUACUACAUGAGGAUCACCCAUGUACAAAUGUACGAGGAUAUGCAUGGACGAAAGUUGGUGCAGAAGGCGUAGUAC”, the “apparent Kd” value under setting [1] came out at 24.9 nM and the “apparent Kd” value under setting [2] came to 24 nM.
In the same order, the values of “UUUGGGUGGCUGGAGGAUAUUCUUGUGGUUACAUGAGGAUCACCCAUGUGUCGCGCGGUGCGCGAGGAGAAGGCUGGCGGCCGUU” are 411 nM and 128 nM.
For the sequence “CUCAUGUGAGGAUAUGUGAUCAACCUUCUAUAUAGAUGAUGACAGAAGGCACAUGAGGAUCACCCAUGUAGAUC”, the “apparent Kd” value is 65.5 nM under setting [3] and 20.1 nM under setting [4].
For the sequence “CUAGUACAUGAGGAUCACCCAUGUCAGGAUAUUGGAUAUGCCUUGGAAUACGUGUUUACAAGAAGGGACUAUAG”, the “apparent Kd” value under setting [3] worked out at 18.7 nM and the “apparent Kd” value under setting [4] turned out to be 19.2 nM.
In the same order, the values of “UCACGGAGCCUAGGAUAUACAUGAGGAUCACCCAUGUAUUGACGUUAGUGCUGGACUGAUUUGCUGUAGAAGGAGGUCACUGAG” are 16.6 nM and 18.3 nM.
Turning to “GGUUGGCGAGGAUAUACAUGAGGAUCACCCAUGUGGUCCUGCGGUGGUAUCGCCCUUUGUAGAAGGCGCGGGUC”, the “apparent Kd” value runs as follows: under setting [3], 112 nM; under setting [4], 117 nM.
For “UACGGACAUGAGGAUCACCCAUGUGAGGAUAUCGAUAACGAUAGCAUAAUAUAAACGGCGAGAAGGCACAGCGU”, in that order: 32.6 nM and 45.8 nM.
In the same order, the values of “UGUGGACAUGAGGAUCACCCAUGUGAGGAUAUGGUCUGGAUACACUUGAGCUCGGCAUCCAGAAGGCGCGUGGC” are 85.9 nM and 71.4 nM.
On to “UGUGUCAUCGAGAAGGCCUCAACAUGAGGAUCACCCAUGUUGUAAUAUGGGAGGAUAUCGAUGAUACAGCUACGUUUCGUAGCG”, for which the “apparent Kd” value reads like this: under setting [1], 19.8 nM; under setting [2], 5.56 nM.
For the sequence “UGUCUGAUCUAAUAACAUGAGGAUCACCCAUGUGUUCACAACUAGGAUAUCGAUUAUUAAAACGUCGAGAAGGAGUAUACAUUA”, the “apparent Kd” value is, setting by setting: under setting [3], 34.5 nM; under setting [4], 43.6 nM.
In the case of “GGACUGGACUAGAAGGGUGAUGCGCUCGCAGACACAGGAUAUAGUCACAUGAGGAUCACCCAUGUCGGUCCAAGUGAAGAAACU”, the “apparent Kd” value turned out to be 98.2 nM under setting [1] and 24.4 nM under setting [2].
For “GGGUACAUCGGAGGAUAUCAUGUAAAUACAUGAGGAUCACCCAUGUCGAUGGAGACAUCGGAGAUUGAGAAGGCCGAUGUCCCG”, in that order: 194 nM and 7.99 nM.
Take “GCUGCAAAGUAAGGAUAUGCCUAGGAAACCUAGGCAGAAGGUACAUGAGGAUCACCCAUGUUAACCCAAAGGGAAUAAAGCAGC”: the “apparent Kd” value runs as follows: under setting [3], 15.8 nM; under setting [4], 25.3 nM.
In the same order, the values of “AUAUAUCAUACAGGAUAUACAUGAGGAUCACCCAUGUGUCCUCCAUAAUUGACACCAAUUAUGCUGUAGAAGGGUAUGAUAUAU” are 293 nM and 258 nM.
For “AAAAGUCGGCAAGGAUAUACAACGGAUUCCCUUGUAGAAGGUGCAGGACAUGAGGAUCACCCAUGUGAUCCGGGUAUAUUGAUG”, in that order: 27.8 nM and 44.8 nM.
“GUAGCAUACCGAGGAUAUUCAUACCGGAAACGGACAUGAGGAUCACCCAUGUGGCUAAUGCCUUGGGAGAAGGCGGAAUGCUAC”: the “apparent Kd” value was 568 nM under setting [1] and 21.7 nM under setting [2].
For the sequence “GUCAGCUCGUGAGGAUAUACAACACUGCUUCGGCAGUGUAUAAAGAUCACAUGAGGAUCACCCAUGUAGAAGGCACGAGCUGAU”, the “apparent Kd” value worked out at 15.2 nM under setting [3] and 213 nM under setting [4].
In the same order, the values of “AACUCGUCAGGAUAUGCGCACAGAUAAUACGCUUCGCAAUUGCAGAAGGGACAUGAGGAUCACCCAUGUAAAUA” are 30.6 nM and 27 nM.
Consider “GUAGCUAUCGGAGGAUAUUCAUACCGGAAACGGACAUGAGGAUCACCCAUGUGGCGAAAGCCUUGGAAGAAGGCCGAUAGCUAC”, for which the “apparent Kd” value under setting [1] was determined as 4.08 nM and the “apparent Kd” value under setting [2] came to 3.56 nM.
As for “GAACUGAAGCAUAGCUUUAGUCGUACAUGAGGAUCACCCAUGUAGGAUAUGGUAGGCAUAGCUUACUAGAAGGAUAGAGUGAUU”, the “apparent Kd” value was found to be 96.5 nM under setting [3] and 67.9 nM under setting [4].
In the same order, the values of “UUAGAGGAUUGAGGAUAUGCAGAGAGAUUAUGCGCGUCGCGCACAUGAGGAUCACCCAUGUAAGAGCAGAAGGUAACUAUGAUC” are 24.3 nM and 21.8 nM.
Take “CAGUAUUUCGAAGGAUAUGGUUACAUGAGGAUCACCCAUGUAUUUUUUGUGAUCUUAAAAUUGAUCCAGAAGGUCGUAUAACUG”: the “apparent Kd” value was found to be 101 nM under setting [3] and 232 nM under setting [4].
For “UGGUACUAGGGAGGAUAUGGGAAGAUACAUGAGGAUCACCCAUGUCUAAGAAUGCCGAGAGGCAACUAGAAGGCCCUAGUACCU”, the “apparent Kd” value was determined as 98.3 nM under setting [1] and 496 nM under setting [2].
For “CAUGCCUGCACAGGAUAUCAUACAUGAGGAUCACCCAUGUCUAACAACACAUGAGAAGGGUGCAUGCCUGGGCGAAGUUUUGUG”, in that order: 24.3 nM and 6.22 nM.
Take “GGAUAGGCCAGAGGAUAUACGUGCUAGAGAUACUAGCAAAAUUUCCUCACAUGAGGAUCACCCAUGUAGAAGGCUGUCCUAUCG”: the “apparent Kd” value under setting [3] was found to be 7.31 nM and the “apparent Kd” value under setting [4] was determined as 49.9 nM.
In the same order, the values of “AGAGAUGACGAAGGAUAUGGAUACAUGAGGAUCACCCAUGUUUAUUUAGUGAUUUUGUAUGAAUACCAGAAGGUCGAAUAAAAG” are 125 nM and 342 nM.
In the same order, the values of “GUGCGUGGCUAGGAUAUUGUGGAGUUUAGUCAGCGAGAAGGCGCCACAUGAGGAUCACCCAUGUGGUGUUGCUC” are 13.1 nM and 14.7 nM.
In the case of “AGGCCACAAGGAUAUACAUGAGGAUCACCCAUGUAGAAAGACGUGUGGUCAUGUUCGAGUAGAAGGUGUAGCGG”, the “apparent Kd” value came to 12.9 nM under setting [3] and 12.7 nM under setting [4].
As for “UUAUGAGCGAUAGGAUAUACUGAGAUUGAAUGGGUAGAAGGAUCGAUCGUGUAGAAGACAUGAGGAUCACCCAUGUUACGGGCC”, the “apparent Kd” value by setting is: under setting [1], 97 nM; under setting [2], 218 nM.

Source of the values: the EternaBench riboswitch data.
